Screening results deposited in PubChem by several laboratories.
Shown are actives, neighbours in structure and some others; about 4.4% of the full set was active somewhere.
HTR2A ag: activates the mouse 5-HT2A serotonin receptor. P35363. CHO-K1 mHTR2A beta-arrestin complementation, luminescence; percent of 30 µM serotonin response. activation, % at 7.6 µM. 360,000 compounds, 0.66% hits. AID 624169;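 active = activation above a run cutoff, the mean activation of all tested compounds plus 3 SD, cut at about 14% in these data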
AHR activator: human AHR activation; P35869; AHR-responsive luciferase reporter cells, luminescence; activation, % at 5 µM; 320,000 compounds, 2.5% hits; in the data active = activation above about 47%
Target sequence (P35869 whole entry, looked up): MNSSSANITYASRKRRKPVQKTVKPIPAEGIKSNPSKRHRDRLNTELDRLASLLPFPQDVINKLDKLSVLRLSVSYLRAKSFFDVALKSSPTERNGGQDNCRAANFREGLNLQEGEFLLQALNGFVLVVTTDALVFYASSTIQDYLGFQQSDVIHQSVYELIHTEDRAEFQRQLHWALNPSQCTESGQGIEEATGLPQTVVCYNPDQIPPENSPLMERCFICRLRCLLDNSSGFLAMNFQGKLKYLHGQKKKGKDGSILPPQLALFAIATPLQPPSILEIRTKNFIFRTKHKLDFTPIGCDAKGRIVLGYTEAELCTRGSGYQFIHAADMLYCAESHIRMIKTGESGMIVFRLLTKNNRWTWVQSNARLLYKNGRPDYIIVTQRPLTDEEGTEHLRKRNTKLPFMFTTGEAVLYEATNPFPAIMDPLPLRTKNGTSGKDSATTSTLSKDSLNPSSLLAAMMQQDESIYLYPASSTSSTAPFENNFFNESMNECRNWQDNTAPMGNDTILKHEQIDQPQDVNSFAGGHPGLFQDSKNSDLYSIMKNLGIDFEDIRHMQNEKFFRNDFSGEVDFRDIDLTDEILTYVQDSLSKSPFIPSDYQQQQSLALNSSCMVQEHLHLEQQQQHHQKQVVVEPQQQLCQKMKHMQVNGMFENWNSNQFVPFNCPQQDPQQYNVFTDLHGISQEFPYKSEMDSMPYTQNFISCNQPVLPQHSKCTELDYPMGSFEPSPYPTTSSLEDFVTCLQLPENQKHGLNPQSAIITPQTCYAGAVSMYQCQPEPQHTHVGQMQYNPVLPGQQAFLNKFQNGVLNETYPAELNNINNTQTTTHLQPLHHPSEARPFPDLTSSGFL
MsrA act: activates bovine MsrA enzyme | purified bovine MsrA, absorbance read-out | activation, % at 10.6 µM | 360,000 compounds, 0.3% hits | AID 602163; in the data active = activation above about 7.5%
AI-2 QS mod: modulators of Vibrio harveyi AI-2 quorum sensing system. Vibrio harveyi JMH597 AI-2 luminescence/OD600 ratio, 9 h; active compounds read low; strain lacks LuxN and CqsS sensors; 0 = neutral-control median. activity change, % at 7.5 µM. 300,000 compounds, 0.4% hits; in the data active = activity change below about -75%, passing the limit was not always enough;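 note: luminescence divided by OD600 gain over 9 h not by final OD600 alone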
TbMetRS inhib: blocks T. brucei methionyl-tRNA synthetase activity | purified T. brucei MetRS, ATP depletion, Kinase-Glo luminescence | inhibition, % at 11.9 µM | 360,000 compounds, 0.4% hits | AID 624268;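 active = inhibition above a per-plate cutoff of the control wells' mean inhibition plus 3 SD, cut at about 5.5% in these data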
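Material: parasite MetRS enzyme / Replication: singlicate, one well per compound / Signal: luminescence of leftover ATP / Schedule: 2 h aminoacylation at 25 °C after 15 min preincubation / Medium: HEPES-MgCl2-KCl buffer plus DTT, spermine, BSA, pyrophosphatase / Doses: 11.9 µM single point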
MsrA inhibitor: inhibits bovine methionine sulfoxide reductase A; 360,000 compounds, 0.75% hits; inhibition, % at 15.5 µM; purified bovine MsrA, absorbance read-out; in the data active = inhibition above about 4.5%
Of the large screens only hits and unclear results are named; the others gave an inactive call.

Nc1ccc(S(N)(=O)=O)cc1N	AHR activator 115
COc1cc(C(=O)Nc2nc3ccc(S(C)(=O)=O)cc3s2)cc(OC)c1C	none
CCC1CCc2sc(C(=O)N(C)CC(=O)Nc3ccc(OC)cc3)cc2C1 (stereo not drawn)	none
COc1ccc(NC(=O)C2Cc3c(-c4ccco4)ccnc3O2)cc1OC (stereo not drawn)	none (no result: AHR activator, AI-2 QS mod)
c1ccc(CNc2nc(-c3cccs3)nc3ccccc23)cc1	none (no result: AHR activator)
COc1ccc(S(=O)(=O)N(C)CC(=O)Nc2ccccc2OC)cc1C	none
O=C(CN1C(=O)NC(Cc2c[nH]c3ccccc23)C1=O)Nc1ccc(F)cc1F (stereo not drawn)	none (no result: AI-2 QS mod)
Cc1ccc2nc(SCn3nnc4ccccc4c3=O)[nH]c2c1	AHR activator 74.8
CC(=O)c1c(C)[nH]c(C(=O)CN2CCN(S(=O)(=O)c3ccccc3[N+](=O)[O-])CC2)c1C	none (no result: AI-2 QS mod)
Nc1[nH]c(C(=O)c2ccccc2)c(-c2ccc(Br)cc2)c1C(=O)c1ccccc1	none (no result: HTR2A ag, AHR activator, MsrA act, AI-2 QS mod, TbMetRS inhib)
COc1cc(OC)c2c(=O)cc(-c3cccnc3)oc2c1	AHR activator 62.2
Cc1ccc(S(=O)(=O)/N=C(/c2ccccc2)N2CCOCC2)c(C)c1	none
CC1CCN(c2ccccc2NC(=O)c2ccc(C#N)cc2F)CC1	AHR activator 71
O=C(COc1ccc(S(=O)(=O)N2CCOCC2)cc1)NCCN1CCOCC1	none
O=C(CSc1ccc2ccccc2n1)c1ccccc1	AHR activator 68
COc1ccccc1CCn1cnc(-c2cccc(F)c2)c1CC(C)C	none (no result: HTR2A ag, AHR activator, MsrA act, AI-2 QS mod, TbMetRS inhib)
CCN(C(=O)CN1C(=O)S/C(=C\C=C\c2ccccc2)C1=O)C1CCS(=O)(=O)C1 (stereo not drawn)	MsrA inhibitor 4.6
CC(C)(C)NC(=O)C1c2ccccc2OCC(=O)N1CC(F)(F)F (stereo not drawn)	none (no result: AHR activator, AI-2 QS mod)
COc1ccccc1CNc1ncc(-c2ccc(F)cc2)n1C	AHR activator 73
CCC1(C(=O)OC)CCc2c(cc(OC)c3ccccc23)C1=O (stereo not drawn)	AHR activator 54.3 (no result: MsrA inhibitor)
Fc1ccc(-n2nnc(-c3ncc[nH]3)n2)cc1	none (no result: HTR2A ag, MsrA act, TbMetRS inhib, MsrA inhibitor)
CCOC(=O)N1CCN(CC(=O)Nc2c(C(=O)OC)[nH]c3cc(C)ccc23)CC1	AHR activator 64
Cc1cc(N)n(-c2nc(-c3cccnc3)nc3ccccc23)n1	AHR activator 61
O=C(Nc1ccc(NC(=O)c2cc3ccccc3o2)cc1)c1ccco1	none
O=C(CSc1ccc2nnc(-c3ccccc3)n2n1)NCc1ccc2c(c1)OCO2	AHR activator 56.1
CSc1cccc(-n2cc(-c3ccc4c(c3)OCO4)[nH]c2=O)c1	AHR activator 51 (no result: MsrA inhibitor)
COC(=O)[C@]12C[C@H](CC(=O)N3CCCC3)C(=O)N(Cc3ccc4c(c3)OCO4)C1=C[C@H](COCc1ccccc1)O[C@@H]2C	none (no result: HTR2A ag, AHR activator, MsrA act, AI-2 QS mod, TbMetRS inhib)
O=C1CN(C(=O)c2cccc(Br)c2)c2ccccc2N1	none
COc1ccccc1NC(=O)c1csc2c1CCCC2	AHR activator 68.6
COc1ccc(Cn2c(CCC(=O)NCCC(C)C)nc3ncccc3c2=O)cc1	none
CC(C)N(CCNC(=O)c1nn(Cc2ccccc2)c(=O)c2ccccc12)C(C)C	none
CCCCN1c2cc(C)c(O)cc2C(C(=O)OCC)C1C (stereo not drawn)	AHR activator 48 (no result: HTR2A ag, MsrA act, TbMetRS inhib)
c1ccc(NCc2nc(-c3ccccc3)no2)cc1	AI-2 QS mod -87
Cc1ccnc(NC(=O)c2cccc(S(=O)(=O)Nc3ccc(C)cc3C)c2)c1	AHR activator 61 (no result: AI-2 QS mod)
CC1=NS(=O)(=O)NC(C)(C)C1	none (no result: AHR activator, AI-2 QS mod)
O=C(Nc1ccccc1Cl)c1cc2ccccc2o/c1=N\O	AHR activator 76
CCOc1ccccc1N/C(=C(/C(Cl)=C(Cl)Cl)[N+](=O)[O-])n1cncn1	AHR activator 54 (no result: AI-2 QS mod)
CN(C)S(=O)(=O)Oc1ccsc1C(=O)Nc1ccc(C(F)(F)F)cc1	AHR activator 55.3
COc1cc(OC)cc(C(=O)Nc2nc3ccccc3[nH]2)c1	none
CCOc1ccc(-c2nnc3ccc(SC(C)C)nn23)cc1	AHR activator 51.0
COc1ccc(-c2sc(Nc3ccccc3)n[n+]2-c2ccccc2)cc1Br	AHR activator 64 (no result: AI-2 QS mod)
O=C(NN=Cc1ccccc1Cl)C(=O)Nc1cccc(C(F)(F)F)c1	none (no result: HTR2A ag, AHR activator, MsrA act, AI-2 QS mod, TbMetRS inhib)
C=CCn1cccc(C(=O)Nc2ccc(C)cc2)c1=O	AHR activator 55
Cc1cc(N2CCN(CC(C)(C)O)C[C@@H]2C)ccc1N1CCN(Cc2ccccc2)[C@@H](C)C1	none (no result: HTR2A ag, AHR activator, MsrA act, AI-2 QS mod, TbMetRS inhib)
Cc1cccc(Nc2nc(N)c(C#N)c(CC#N)c2C#N)c1	AHR activator 50, MsrA inhibitor 4.6
CCOc1ccccc1CSc1nc2ccccc2[nH]1	AHR activator 54
Fc1cccc(-c2cc3nc4c(c(N5CCOCC5)n3n2)CCCC4)c1	none
O=C(c1ccc(F)cc1Cl)N(Cc1ccco1)C1CCS(=O)(=O)C1 (stereo not drawn)	none (no result: AI-2 QS mod)
CCN(CC)C(=O)Cn1cc(C(=O)C(=O)N2CCCc3ccccc32)c2ccccc21	AHR activator 70.4
O=Nc1ccccn1	none (no result: HTR2A ag, AHR activator, MsrA act, AI-2 QS mod, TbMetRS inhib)
COC(=O)c1c(NC(C)=O)sc2c1CCCC2	none
Cc1ccc(C)c(N=Nc2ccc(O)c3ncccc23)c1	none
Clc1cccc(-c2cc3nc4c(c(N5CCOCC5)n3n2)CCCC4)c1	MsrA inhibitor 4.8
Cc1cccc2sc(N(CCN(C)C)C(=O)C3CCN(S(=O)(=O)c4cccs4)CC3)nc12	none
Cc1ccccc1C(=O)Nc1ccc(C(=O)N/N=C/c2ccc(F)cc2)cc1	none
O=C(Nc1cccc(C(=O)O)c1)/C(=C/c1cccc([N+](=O)[O-])c1)NC(=O)c1cccc(Br)c1	none
COCCNC(=O)c1csc2c1CCCC2	MsrA act 12.3
CCOc1cc(-c2sc(Nc3ccc(CC)cc3)n[n+]2-c2ccccc2)ccc1OC	none (no result: AI-2 QS mod)
O=C(OCn1ncc(Br)c(Br)c1=O)c1ccc(F)cc1	AI-2 QS mod -81 (no result: MsrA inhibitor)
O=C(c1cccc(Cl)c1)N1CCN(c2ccc3c(c2)C2CC3CCN2C(=O)OCc2ccccc2)CC1 (stereo not drawn)	none (no result: AHR activator, AI-2 QS mod)
O=C(/C=C/c1cccs1)c1cc(Br)ccc1OC(=O)N1CCOCC1	AHR activator 53
CC(Sc1nnnn1C)C(=O)Nc1ncc(Cl)cc1Cl (stereo not drawn)	none (no result: AI-2 QS mod)
O=C(N/N=C/c1cn(-c2ccccc2)nc1-c1cc2ccccc2o1)c1cccnc1	AHR activator 51
Cc1ncc(CSc2nc3ccccc3[nH]2)c(N)n1	none
CCCn1nc(NC(C)=O)c2cc3cccc(C)c3nc21	AHR activator 48
CCC(CC)C(=O)Nc1cc(C)c2c(=O)oc3ccccc3c2n1	AHR activator 50
O=C(Nc1nnc(C2CCCO2)s1)c1cccs1 (stereo not drawn)	AHR activator 47.6
O=C(Nc1nc2ccccc2[nH]1)c1ccccc1OC(F)F	AHR activator 50.6
S=C1NC2(CCCCC2)Cc2ccccc21	none
O=C1CN(C(=O)CN2CCOCC2)C(c2ccccc2)c2cc(Br)ccc2N1 (stereo not drawn)	AHR activator 57
